Results: ChEMBL document CHEMBL1133111, “Structure-based discovery of small molecule inhibitors targeted to protein tyrosine phosphatase 1B” (J Med Chem, 2000)
Several values for one entry are separate records, joined by “and”; a condition that tells them apart may be missing. Equal entries are not always repeated.

Experiments:
[1] = biological target: Dual specificity protein phosphatase 3 (Homo sapiens) (UniProt P51452); assay: Inhibitory activity against human recombinant vaccinia H1 related phosphatase (Dual specificity protein phosphatase 3)
How it was run: (§1)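 Recombinant enzymes: human PTP1B; human PTPα intracellular fragment with both PTPase domains, cleaved from GST fusion; LAR with both PTPase domains; VHR purified to homogeneity. pNPP hydrolysis at 30 °C, pH 7.0, 50 mM 3,3-dimethylglutarate, ionic strength 0.15 M (NaCl), 10% DMSO final. Quenched with 1 N NaOH, A405 read. Ki from eight pNPP levels (0.2–5 Km) at three inhibitor concentrations.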

[2] = biological target: Receptor-type tyrosine-protein phosphatase F (Rattus norvegicus) (UniProt Q64604); assay: (§2) Inhibitory activity against rat recombinant leukocyte-common antigen-related molecule (LAR)
How it was run: (§3)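 Recombinant enzymes used: human PTP1B and LAR bearing both PTPase domains. Compounds were dissolved in DMSO, with 10% DMSO final in all reactions. Buffer was 50 mM 3,3-dimethylglutarate, pH 7.0, ionic strength 0.15 M set with NaCl, at 30 °C. Initial rates of pNPP hydrolysis were measured at eight substrate levels (0.2–5 Km) and three fixed inhibitor levels. Reactions were quenched with NaOH and read at A405 (ε 18 000 M⁻¹ cm⁻¹), correcting for non-enzymatic hydrolysis. Kis (slope) and Kii (intercept) were obtained from steady-state kinetics.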

[3] = biological target: Receptor-type tyrosine-protein phosphatase alpha (Homo sapiens) (UniProt P18433); assay: Inhibitory activity against protein tyrosine phosphatases alpha (PTP alpha); how it was run: as §1
[4] = biological target: T1, Tyrosine-protein phosphatase non-receptor type 1 (Homo sapiens) (UniProt P18031); assay: Inhibitory activity against protein tyrosine phosphatases (PTP1B) (Kii=intercept inhibitory constant); how it was run: as §3
T1 sequence (whole entry): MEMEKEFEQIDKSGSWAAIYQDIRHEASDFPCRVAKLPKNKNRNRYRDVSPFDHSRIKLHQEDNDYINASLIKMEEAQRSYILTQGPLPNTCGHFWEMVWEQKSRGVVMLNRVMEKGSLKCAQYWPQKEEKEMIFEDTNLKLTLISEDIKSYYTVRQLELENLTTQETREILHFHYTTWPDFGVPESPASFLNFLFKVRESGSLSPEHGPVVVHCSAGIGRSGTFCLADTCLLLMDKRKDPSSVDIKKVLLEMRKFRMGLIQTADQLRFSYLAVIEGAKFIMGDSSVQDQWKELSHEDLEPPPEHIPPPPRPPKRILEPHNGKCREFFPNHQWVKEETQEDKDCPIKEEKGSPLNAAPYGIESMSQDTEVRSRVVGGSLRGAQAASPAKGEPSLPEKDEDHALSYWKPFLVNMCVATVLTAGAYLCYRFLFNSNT

[5] = biological target: T1, Tyrosine-protein phosphatase non-receptor type 1 (Homo sapiens); assay: Inhibitory activity against protein tyrosine phosphatases (PTP1B) (Kis=slope inhibitory constant); how it was run: as §3
[6] = biological target: Receptor-type tyrosine-protein phosphatase F (Rattus norvegicus) (UniProt Q64604); assay: as §2; how it was run: as §1; remark: listed apart in the source
[7] = biological target: T1, Tyrosine-protein phosphatase non-receptor type 1 (Homo sapiens); assay: Inhibitory activity against protein tyrosine phosphatases (PTP1B); no inhibition at 1 mM

Dual specificity protein phosphatase 3 (Homo sapiens), sequence (P51452 whole entry, looked up, the tested form may be a part): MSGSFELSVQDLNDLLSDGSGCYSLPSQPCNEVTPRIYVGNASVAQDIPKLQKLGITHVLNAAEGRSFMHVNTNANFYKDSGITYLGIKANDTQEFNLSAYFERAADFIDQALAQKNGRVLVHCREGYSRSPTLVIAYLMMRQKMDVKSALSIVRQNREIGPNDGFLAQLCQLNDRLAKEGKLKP
Receptor-type tyrosine-protein phosphatase F (Rattus norvegicus), sequence (Q64604 whole entry, the tested form may be a part): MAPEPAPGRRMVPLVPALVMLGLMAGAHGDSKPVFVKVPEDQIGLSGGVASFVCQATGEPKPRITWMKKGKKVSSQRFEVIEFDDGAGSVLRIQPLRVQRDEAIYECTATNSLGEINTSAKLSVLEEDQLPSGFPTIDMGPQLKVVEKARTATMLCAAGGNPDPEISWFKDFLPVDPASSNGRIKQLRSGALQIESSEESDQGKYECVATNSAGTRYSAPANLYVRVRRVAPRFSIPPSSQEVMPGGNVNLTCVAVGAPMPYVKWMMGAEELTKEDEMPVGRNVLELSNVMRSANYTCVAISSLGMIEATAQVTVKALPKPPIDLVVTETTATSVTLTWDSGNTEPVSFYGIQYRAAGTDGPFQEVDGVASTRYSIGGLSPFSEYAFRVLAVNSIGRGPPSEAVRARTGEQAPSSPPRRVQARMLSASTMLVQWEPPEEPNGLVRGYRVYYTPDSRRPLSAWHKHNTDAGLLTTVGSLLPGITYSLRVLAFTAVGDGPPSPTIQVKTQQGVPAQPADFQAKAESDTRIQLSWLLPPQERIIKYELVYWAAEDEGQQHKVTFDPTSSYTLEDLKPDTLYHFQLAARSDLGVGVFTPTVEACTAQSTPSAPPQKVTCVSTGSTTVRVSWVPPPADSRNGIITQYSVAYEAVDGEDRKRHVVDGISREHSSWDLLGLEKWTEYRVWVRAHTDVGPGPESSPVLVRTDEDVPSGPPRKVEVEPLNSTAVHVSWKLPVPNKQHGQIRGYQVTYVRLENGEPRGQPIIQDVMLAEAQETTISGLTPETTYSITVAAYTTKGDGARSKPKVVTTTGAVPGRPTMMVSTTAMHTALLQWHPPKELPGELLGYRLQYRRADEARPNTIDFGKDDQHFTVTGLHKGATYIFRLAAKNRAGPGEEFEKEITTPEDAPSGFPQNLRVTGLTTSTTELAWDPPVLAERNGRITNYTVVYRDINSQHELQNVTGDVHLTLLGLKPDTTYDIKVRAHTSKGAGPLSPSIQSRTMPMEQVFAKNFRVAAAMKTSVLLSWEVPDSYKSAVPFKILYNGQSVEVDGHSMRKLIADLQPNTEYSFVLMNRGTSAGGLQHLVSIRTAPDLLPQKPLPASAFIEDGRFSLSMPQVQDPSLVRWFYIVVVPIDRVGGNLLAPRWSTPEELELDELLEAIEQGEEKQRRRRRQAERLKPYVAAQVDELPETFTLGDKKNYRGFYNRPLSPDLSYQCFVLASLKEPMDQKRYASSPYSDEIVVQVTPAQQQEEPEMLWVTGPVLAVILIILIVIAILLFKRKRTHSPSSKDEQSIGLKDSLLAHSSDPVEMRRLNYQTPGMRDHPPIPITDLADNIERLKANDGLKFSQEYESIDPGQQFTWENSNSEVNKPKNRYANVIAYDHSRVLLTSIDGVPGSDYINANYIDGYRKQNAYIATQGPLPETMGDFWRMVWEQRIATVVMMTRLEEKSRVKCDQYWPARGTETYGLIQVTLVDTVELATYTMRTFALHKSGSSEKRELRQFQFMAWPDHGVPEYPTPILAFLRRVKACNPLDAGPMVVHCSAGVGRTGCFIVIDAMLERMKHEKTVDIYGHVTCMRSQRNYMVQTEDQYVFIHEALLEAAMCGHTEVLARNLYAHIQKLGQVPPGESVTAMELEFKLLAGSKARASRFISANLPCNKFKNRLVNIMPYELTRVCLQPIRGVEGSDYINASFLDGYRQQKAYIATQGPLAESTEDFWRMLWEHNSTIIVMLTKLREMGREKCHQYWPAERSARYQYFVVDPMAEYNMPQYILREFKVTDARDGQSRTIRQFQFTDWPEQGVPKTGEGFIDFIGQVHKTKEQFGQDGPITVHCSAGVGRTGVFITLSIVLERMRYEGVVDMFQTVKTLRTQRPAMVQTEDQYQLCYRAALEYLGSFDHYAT
Receptor-type tyrosine-protein phosphatase alpha (Homo sapiens), sequence (P18433 20-802 limits assumed): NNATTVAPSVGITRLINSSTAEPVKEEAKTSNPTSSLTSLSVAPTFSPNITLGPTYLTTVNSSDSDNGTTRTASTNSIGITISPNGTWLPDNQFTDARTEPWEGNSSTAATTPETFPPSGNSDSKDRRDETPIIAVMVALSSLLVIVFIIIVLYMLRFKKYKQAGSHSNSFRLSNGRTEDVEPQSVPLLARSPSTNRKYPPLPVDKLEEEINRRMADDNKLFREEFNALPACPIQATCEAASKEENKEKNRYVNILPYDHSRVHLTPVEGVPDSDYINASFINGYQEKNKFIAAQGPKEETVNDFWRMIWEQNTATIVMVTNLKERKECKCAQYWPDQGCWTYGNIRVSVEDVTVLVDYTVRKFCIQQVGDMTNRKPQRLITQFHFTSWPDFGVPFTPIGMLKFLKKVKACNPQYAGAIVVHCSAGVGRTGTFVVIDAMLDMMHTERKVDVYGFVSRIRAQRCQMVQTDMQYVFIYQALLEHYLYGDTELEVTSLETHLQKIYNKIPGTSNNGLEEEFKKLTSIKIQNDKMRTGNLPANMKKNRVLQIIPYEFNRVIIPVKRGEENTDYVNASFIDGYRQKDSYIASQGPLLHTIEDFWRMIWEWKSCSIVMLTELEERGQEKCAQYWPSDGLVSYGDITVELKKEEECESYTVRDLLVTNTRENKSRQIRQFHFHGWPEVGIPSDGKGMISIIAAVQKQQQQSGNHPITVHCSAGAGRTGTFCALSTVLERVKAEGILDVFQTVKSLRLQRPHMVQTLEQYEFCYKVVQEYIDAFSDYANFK

Structure (SMILES)	Kis [1] [µM]	Kii [2] [µM]	Kis [3] [µM]	Kii [4] [µM]	Kis [5] [µM]	Kis [6]	NI [7]
O=C(CSc1nnc(Nc2ccc(F)cc2)s1)c1ccc(Cl)cc1	> 100	92	57	131	110	53 µM	–
O=[N+]([O-])c1ccc(OS(=O)(=O)O)cc1	–	–	–	–	10000	–	–
O=C(O)c1cc(NCn2c(S)nc3ccccc32)ccc1O	> 100	–	180	–	61	> 100 µM	–
C[C@]12CC[C@@H]3c4ccc(OS(=O)(=O)O)cc4CC[C@H]3[C@@H]1CC[C@@H]2O	–	–	–	–	–	–	no inhibition at 1 mM
O=C1c2ccccc2-c2cc([N+](=O)[O-])cc3cccc1c23	> 100	–	> 100	–	21	68 µM and 57 µM	–
C[C@]12CC[C@@H]3c4ccc(OS(=O)(=O)O)cc4CC[C@H]3[C@@H]1CCC2=O	–	–	–	–	2100	–	–
O=C(O)c1ccccc1O	–	–	–	–	19400	–	–
O=S(=O)(O)Oc1c2ccccc2c2ccc3c(OS(=O)(=O)O)c4ccccc4c4ccc1c2c34	> 100	–	> 100	–	39	> 100 µM	–
O=C(O)c1ccc(Oc2ccc(C(=O)c3ccc4c(c3)C(=O)OC4=O)cc2)cc1	> 1000	–	> 1000	–	510	> 1000 µM	–
O=S(=O)(O)c1ccc2c3c(ccc2c1)CCCC3	> 1000	–	410	–	240	> 1000 µM	–
Cc1ccc2c(c1)nc(S)n2CNc1ccc(C(=O)O)c(O)c1	–	–	–	–	750	–	–
O=C(/C=C/c1cccc([N+](=O)[O-])c1)c1c(O)nc2cc([N+](=O)[O-])ccc2c1-c1ccccc1	> 100	–	> 100	–	54	> 100 µM	–
